{"source": "ChEMBL document CHEMBL1132232", "about": "“7alpha-Iodo and 7alpha-fluoro steroids as androgen receptor-mediated imaging agents” (J Med Chem, 1999)", "key": {"[1]": {"test_system": "Rattus norvegicus", "assay": "Distribution of tissue Radioactivity following Intravenous injection into castrated male rat prostate/blood at 0.5 hours time", "assay_type": "ADME, organism-based", "conditions": "in vivo", "summary_of_the_method": "(§1)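 Male Sprague–Dawley rats, about 250 g, were castrated and injected the next day via the tail vein with 5.4 μCi (2.4 pmol) of 125I tracer in ethanol/saline (1:4). There were 5–6 rats per group. At 0.5, 1, 2 or 4 h, rats were ether-anesthetized and killed by exsanguination. Tissues were dissected, weighed and counted, giving % injected dose/g and prostate/blood ratios.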"}, "[2]": {"test_system": "Rattus norvegicus", "assay": "Distribution of tissue Radioactivity following Intravenous injection into castrated male rat spleen at 1 hour time", "assay_type": "ADME, organism-based", "conditions": "in vivo", "summary_of_the_method": "as §1"}, "[3]": {"test_system": "Rattus norvegicus", "assay": "Distribution of tissue Radioactivity following Intravenous injection into castrated male rat lung at 2 hours time", "assay_type": "ADME, organism-based", "conditions": "in vivo", "summary_of_the_method": "as §1"}, "[4]": {"test_system": "Rattus norvegicus", "assay": "Distribution of tissue Radioactivity following Intravenous injection into castrated male rat liver at 0.5 hours time", "assay_type": "ADME, organism-based", "conditions": "in vivo", "summary_of_the_method": "as §1"}, "[5]": {"test_system": "Rattus norvegicus", "assay": "Distribution of tissue Radioactivity following Intravenous injection into castrated male rat prostate/blood at 4 hours time", "assay_type": "ADME, organism-based", "conditions": "in vivo", "summary_of_the_method": "as §1"}, "[6]": {"test_system": "Rattus norvegicus", "assay": "Distribution of tissue Radioactivity following subcutaneous injection of […] of 5-alpha-DHT 15 min before the administration of the [125I]- tracer castrated male rat thyroid at 1 hour time", "assay_type": "ADME, organism-based, Thyroid gland", "conditions": "in vivo, sc"}, "[7]": {"test_system": "Rattus norvegicus", "assay": "Distribution of tissue Radioactivity following Intravenous injection into castrated male rat thyroid at 0.5 hours time", "assay_type": "ADME, organism-based, Thyroid gland", "conditions": "in vivo", "summary_of_the_method": "as §1"}, "[8]": {"test_system": "Rattus norvegicus", "assay": "Distribution of tissue Radioactivity following Intravenous injection into castrated male rat spleen at 2 hours time", "assay_type": "ADME, organism-based", "conditions": "in vivo", "summary_of_the_method": "as §1"}, "[9]": {"test_system": "Rattus norvegicus", "assay": "Distribution of tissue Radioactivity following Intravenous injection into castrated male rat fat at 2 hours time", "assay_type": "ADME, organism-based, Adipose tissue", "conditions": "in vivo", "summary_of_the_method": "as §1"}, "[10]": {"test_system": "Rattus norvegicus", "assay": "Distribution of tissue Radioactivity following Intravenous injection into castrated male rat kidney at 1 hour time", "assay_type": "ADME, organism-based", "conditions": "in vivo", "summary_of_the_method": "as §1"}, "[11]": {"test_system": "Rattus norvegicus", "assay": "Distribution of tissue Radioactivity following subcutaneous injection of […] of 5-alpha-DHT 15 min before the administration of the [125I]- tracer castrated male rat fat at 1 hour time", "assay_type": "ADME, organism-based, Adipose tissue", "conditions": "in vivo, sc", "summary_of_the_method": "(§2)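 Castrated male Sprague–Dawley rats, about 250 g, received 5α-DHT subcutaneously in propylene glycol/saline (3:2) 15 min before a tail-vein 125I tracer (5.4 μCi, 2.4 pmol, in ethanol/saline 1:4). There were 5–6 rats per group. At 1 h, rats were ether-anesthetized and exsanguinated. Tissues were weighed and counted as % injected dose/g, plus the prostate/blood ratio.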"}, "[12]": {"test_system": "Rattus norvegicus", "assay": "Distribution of tissue Radioactivity following Intravenous injection into castrated male rat blood at 4 hours time", "assay_type": "ADME, organism-based", "conditions": "in vivo", "summary_of_the_method": "as §1"}, "[13]": {"test_system": "Rattus norvegicus", "assay": "Distribution of tissue Radioactivity following Intravenous injection into castrated male rat liver at 1 hour time", "assay_type": "ADME, organism-based", "conditions": "in vivo", "summary_of_the_method": "as §1"}, "[14]": {"test_system": "Rattus norvegicus", "assay": "Distribution of tissue Radioactivity following Intravenous injection into castrated male rat spleen at 4 hours time", "assay_type": "ADME, organism-based", "conditions": "in vivo", "summary_of_the_method": "as §1"}, "[15]": {"test_system": "Rattus norvegicus", "assay": "Distribution of tissue Radioactivity following subcutaneous injection of […] of 5-alpha-DHT 15 min before the administration of the [125I]- tracer castrated male rat blood at 1 hour time", "assay_type": "ADME, organism-based", "conditions": "in vivo, sc", "summary_of_the_method": "as §2"}, "[16]": {"test_system": "Rattus norvegicus", "assay": "Distribution of tissue Radioactivity following Intravenous injection into castrated male rat lung at 0.5 hours time", "assay_type": "ADME, organism-based", "conditions": "in vivo", "summary_of_the_method": "as §1"}, "[17]": {"test_system": "Rattus norvegicus", "assay": "Distribution of tissue Radioactivity following Intravenous injection into castrated male rat fat at 1 hour time", "assay_type": "ADME, organism-based, Adipose tissue", "conditions": "in vivo", "summary_of_the_method": "as §1"}, "[18]": {"test_system": "Rattus norvegicus", "assay": "Distribution of tissue Radioactivity following Intravenous injection into castrated male rat kidney at 0.5 hours time", "assay_type": "ADME, organism-based", "conditions": "in vivo", "summary_of_the_method": "as §1"}, "[19]": {"test_system": "Rattus norvegicus", "assay": "Distribution of tissue Radioactivity following Intravenous injection into castrated male rat blood at 2 hours time", "assay_type": "ADME, organism-based", "conditions": "in vivo", "summary_of_the_method": "as §1"}, "[20]": {"test_system": "Rattus norvegicus", "assay": "Distribution of tissue Radioactivity following Intravenous injection into castrated male rat prostate/blood at 2 hours time", "assay_type": "ADME, organism-based", "conditions": "other tissue", "summary_of_the_method": "as §1"}, "[21]": {"test_system": "Rattus norvegicus", "assay": "Distribution of tissue Radioactivity following Intravenous injection into castrated male rat muscle at 1 hour time", "assay_type": "ADME, organism-based", "conditions": "in vivo", "summary_of_the_method": "as §1"}, "[22]": {"test_system": "Rattus norvegicus", "assay": "Distribution of tissue Radioactivity following Intravenous injection into castrated male rat blood at 1 hour time", "assay_type": "ADME, organism-based", "conditions": "in vivo", "summary_of_the_method": "as §1"}, "[23]": {"test_system": "Rattus norvegicus", "assay": "Distribution of tissue Radioactivity following Intravenous injection into castrated male rat liver at 2 hours time", "assay_type": "ADME, organism-based", "conditions": "in vivo", "summary_of_the_method": "as §1"}, "[24]": {"test_system": "Rattus norvegicus", "assay": "Distribution of tissue Radioactivity following Intravenous injection into castrated male rat lung at 1 hour time", "assay_type": "ADME, organism-based", "conditions": "in vivo", "summary_of_the_method": "as §1"}, "[25]": {"test_system": "Rattus norvegicus", "assay": "Distribution of tissue Radioactivity following Intravenous injection into castrated male rat prostate at 0.5 hours time", "assay_type": "ADME, organism-based, Prostate gland", "conditions": "in vivo", "summary_of_the_method": "as §1"}, "[26]": {"test_system": "Rattus norvegicus", "assay": "Distribution of tissue Radioactivity following Intravenous injection into castrated male rat thyroid at 1 hour time", "assay_type": "ADME, organism-based, Thyroid gland", "conditions": "in vivo", "summary_of_the_method": "as §1"}}, "data": [{"smiles": "C[C@]12CCC(=O)CC1C[C@@H](I)[C@@H]1[C@@H]2CC[C@@]2(C)[C@H]1CC[C@]2(C)O", "note": "(stereo partly specified)", "values": [{"measurement": "Dose/g", "setting": "[1]", "value": 0.7, "unit": "%"}, {"measurement": "Biodistribution", "setting": "[2]", "value": 0.16, "unit": "%"}, {"measurement": "Biodistribution", "setting": "[3]", "value": 0.24, "unit": "%"}, {"measurement": "Dose/g", "setting": "[4]", "value": 0.31, "unit": "%"}, {"measurement": "Dose/g", "setting": "[5]", "value": 1.19, "unit": "%"}, {"measurement": "Biodistribution", "setting": "[6]", "value": 3.55, "unit": "%"}, {"measurement": "Biodistribution", "setting": "[7]", "value": 1.58, "unit": "%"}, {"measurement": "Biodistribution", "setting": "[8]", "value": 0.15, "unit": "%"}, {"measurement": "Dose/g", "setting": "[9]", "value": 0.2, "unit": "%"}, {"measurement": "Dose/g", "setting": "[10]", "value": 0.27, "unit": "%"}, {"measurement": "Biodistribution", "setting": "[11]", "value": 0.29, "unit": "%"}, {"measurement": "Dose/g", "setting": "[12]", "value": 0.37, "unit": "%"}, {"measurement": "Biodistribution", "setting": "[13]", "value": 0.29, "unit": "%"}, {"measurement": "Dose/g", "setting": "[14]", "value": 0.17, "unit": "%"}, {"measurement": "Dose/g", "setting": "[15]", "value": 0.35, "unit": "%"}, {"measurement": "Dose/g", "setting": "[16]", "value": 0.22, "unit": "%"}, {"measurement": "Dose/g", "setting": "[17]", "value": 0.25, "unit": "%"}, {"measurement": "Biodistribution", "setting": "[18]", "value": 0.26, "unit": "%"}, {"measurement": "Biodistribution", "setting": "[19]", "value": 0.31, "unit": "%"}, {"measurement": "Biodistribution", "setting": "[20]", "value": 1.43, "unit": "%"}, {"measurement": "Dose/g", "setting": "[21]", "value": 0.07, "unit": "%"}, {"measurement": "Biodistribution", "setting": "[22]", "value": 0.33, "unit": "%"}, {"measurement": "Biodistribution", "setting": "[23]", "value": 0.23, "unit": "%"}, {"measurement": "Biodistribution", "setting": "[24]", "value": 0.24, "unit": "%"}, {"measurement": "Biodistribution", "setting": "[25]", "value": 0.21, "unit": "%"}, {"measurement": "Dose/g", "setting": "[26]", "value": 4.07, "unit": "%"}]}]}
